According to the array DNA melting data of Ke et al. (doi:10.1101/2024.01.08.574731):

Key:
[1] = melting temperature; fluorescence melt of hairpins on a sequencing array, two-state fit, raised by 9.35 °C to match UV melts; settings: sodium 0.088 M
Method in brief: (§1)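 Melting temperature and folding enthalpy were obtained by bootstrapped two-state fitting. Fits used Cy3 fluorescence of library hairpins with annealed Cy3 and quencher oligos on a sequenced MiSeq flow cell, imaged in 50 mM Na-HEPES pH 8.0, 25 mM NaCl in 2.5 °C steps up to 60 °C and normalised to pre-quench Cy3 and control constructs. Four replicates were combined by inverse-variance weighting, and fitted temperatures were raised by 9.35 °C to match UV melts.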

[2] = folding enthalpy; higher = less favourable; fluorescence melt of hairpins on a sequencing array, two-state fit; settings: sodium 0.088 M
Method in brief: as §1

Sequence	Tm [1] [°C]	folding enthalpy [2] [kcal/mol]
GCGCAGCGAAAGCCTCGC (((..((....))..)))	42.1	-8.27
GATCCCGGAAACGGGGTC ((.((((....)))).))	57.6	-25.8
GAGCACCGAAAGGTTCTC (((.(((....))).)))	45.8	-27.6
GCTGGTGGAAACGCTAGC (((.(.(....).).)))	41.2	-26.8
GTATGCGAAAGCACTTAC ((((((....)))..)))	35.1	-13.1
GATCCATGTGTGGATC ((((((....))))))	56.5	-37.2
GACAAACCGAAAGGTGTC (((..(((....))))))	43.2	-19.8
GATGTGCGAAAGCAAATC (((.(((....))).)))	46.6	-23.3
GATCCTCACAGGATC ((((((...))))))	54	-27.2
GCAGGCCGAAAGGCTGC (((.(((....))))))	67.3	-22.2
GATCTAGGGCTAGATC ((((((....))))))	43.5	-32.9
GATCTTTTCTAAGATC ((((((....))))))	45.2	-36.8
GTTATATCGAAAGATAAC (((..(((....))))))	27.7	-11.2
GATCAGCGGTCTGATC ((((((....))))))	49.9	-32.1
GGGTGATCGAAAGATCCC (((..(((....))))))	50.2	-19
GGGCCTACGAAAGTACCC (((..(((....))))))	34.7	-9.06
GCGGTCACCGC ((((...))))	63	-23.8
GGCTTCGAAAGAAGCGCC ((((((....)))..)))	57	-9.54
GATCAACACTTTGATC ((((((....))))))	47.6	-37.8
GATCGGGGGACCGATC ((((((....))))))	61.9	-36.2
GTACTGCGAAAGCACTAC (((.(((....))).)))	28.8	-14.8
GCCTGCGAAAGCATCGGC ((((((....)))..)))	47.2	-19.1
GATCTTTTACAAGATC ((((((....))))))	42.8	-31.9

Sequence	Tm [1] [°C]	folding enthalpy [2] [kcal/mol]
GCGGGAGGAAACTCCCAC (.(((((....))))).)	48.7	-13.7
GAACGAGGAAACTCGTCC (.(((((....))))).)	37.8	-13.7
GCGCGTTCGAAAGAACGC (((..(((....))))))	68	-6.28
GGCCACGAAAGTGGCGCC ((((((....)))..)))	65.5	-7.19
GGTCCCGAAAGGGTACC ((((((....))).)))	55.5	-23.4
GGTATGGGAAACCATACC (((((((....)))))))	58	-45.3
GTATTAGGAAACTAATAC (((((((....)))))))	46.3	-38
GCTGATCCGAAAGGAAGC (((..(((....))))))	39	-18
GAAGCGCGAAAGCGTTC (((.(((....))))))	41.2	-10.6
GGTCCCTCGAAAGAGACC (((..(((....))))))	34.8	-17.1
CGGCCGGAAACGGTACCG ((((((....)))..)))	43.1	-18.4
GCCCCCGGAAACGGAGGC (((.(((....))).)))	54.9	-35
GAATTGCGAAAGCAGTTC (((.(((....))).)))	51.5	-30.3
GCTGATGCGAAAGCAAGC (((..(((....))))))	43.5	-19.4
GCGGGTGGAAACGCTCGC (((.(.(....).).)))	52.1	-24.6
GGGTGTGGAAACGCATCC ((.((.(....).)).))	41.3	-26.3
GTGACCGAAAGGTCCCAC ((((((....)))..)))	35.9	-8.57
GCTCTGGGAAACCGGAGC ((((.((....)).))))	57.2	-52.9
GCCATCCGAAAGGAAGGC (((.(((....))).)))	57.9	-31.3
GGGTGGCCGAAAGGCCCC (((..(((....))))))	54.2	-11.8
GCGGGAGGAAACTCTCGC (((.(((....))).)))	57.5	-37.2
GCCAGGCGAAAGCACGGC (((..((....))..)))	60.6	-18.3
GAAACTGGAAACAGTCTC ((.((((....)))).))	28	-15.5

Sequence	Tm [1] [°C]	folding enthalpy [2] [kcal/mol]
GGCTCCCCGAAAGGGGCC (((..(((....))))))	50.9	-12
GGAACCGAAAGGTGGTCC ((((((....)))..)))	35.4	-14.7
GCACAAGGAAACTTGTGC (((((((....)))))))	67.4	-33.7
GCGTTCGAAAGAAAACGC ((((((....)))..)))	49	-27.3
GTACAGACGAAAGTCTAC (((..(((....))))))	29.8	-11.5
GATCACGAAAGTGGCATC ((((((....)))..)))	30.3	-12.3
GTAATAGGAAACTATTGC (.(((((....))))).)	34.2	-18.7
GGTCGCGAAAGCGTAACC ((((((....)))..)))	47.2	-15
GATCTTAGAAAAGATC ((((((....))))))	36.4	-21.6
GATCTGGCTACAGATC ((((((....))))))	59.4	-42
GGTAAGAAATTACC (((((....)))))	34.3	-16
GACGCAGAAATGCGTC ((((((....))))))	68.5	-35.9
GCCCGTGGAAACACAGGC (((.(((....))).)))	50.4	-29.8
GACAGCGAAAGCTTGTC ((((((....))).)))	52.6	-22
GCCCCTGGAAACAGAGGC (((.(((....))).)))	46.3	-27.7
GATCCTCAACAGGATC ((((((....))))))	48.7	-37.2
GCGTTGGGAAACTAACGC (((((.(....).)))))	55.5	-47.8
GATCAAATAGTTGATC ((((((....))))))	37.9	-29.5
GCGTAACCACGC ((((....))))	54.8	-23.3
GTAAGCGGAAACGCCTAC (((.(((....))).)))	35.4	-15.8
GGTGCAGGAAACTGCATC (.(((((....))))).)	53	-22.4
GATCAGAATGCTGATC ((((((....))))))	47	-28.1
GCGATCGAAAGATCACGC ((((((....)))..)))	48.2	-21.7

Sequence	Tm [1] [°C]	folding enthalpy [2] [kcal/mol]
GCGCTGCGAAAGCGTCGC (((..((....))..)))	59.7	-25.4
GATCGGTCAACCGATC ((((((....))))))	57.5	-39.2
GTCCTTGCGAAAGCAGAC (((..(((....))))))	32.3	-12.3
GCGGGCAGCCGC ((((....))))	63.5	-16.4
GTCGGATCGAAAGATGAC (((..(((....))))))	31.7	-16.7
GATCTGCATTCAGATC ((((((....))))))	48.9	-39.6
GTGGATCGAAAGATGCAC (((.(((....))).)))	55.9	-45.9
GCTTTGCGAAAGCCAAGC ((((.((....)).))))	52.6	-23
GTCAAGTCGAAAGACGAC (((..(((....))))))	41.9	-15.4
GCCGCGCGAAAGCGGTGC ((..(((....)))..))	58	-16.2
GGCCTGGGAAACCAGGTC (.(((((....))))).)	58.5	-33
GCGTCATACGC ((((...))))	62.7	-20.1
GATCCTTGACAGGATC ((((((....))))))	49.7	-28.2
GAATCTGGAAACAGATTC (((((((....)))))))	55.6	-49.8
GATGTCGGAAACGACGTC ((.((((....)))).))	54.1	-31.3
GATCCAGCAATGGATC ((((((....))))))	56.8	-41.6
GATCAACCAGTTGATC ((((((....))))))	50.4	-41.9
GGACGCACGAAAGTGTCC (((..(((....))))))	47	-21.4
GTCAGTGGAAACACTGGC (.(((((....))))).)	54.7	-24.8
GCTACGCGAAAGCCTAGC ((((.((....)).))))	45.6	-23.3
GTACGCCGAAAGGCCTAC (((.(((....))).)))	39.2	-10.9
GGGCGAGGAAACCCGCCC (((((.(....).)))))	64.5	-34.7
GATCATGCTATGATC ((((((...))))))	49.9	-27.9
